According to ChEMBL document CHEMBL1147868, “Synthesis of novel triazole derivatives as inhibitors of cytochrome P450 14alpha-demethylase (CYP51)” (2007):
Converted amounts (≈) assume the structure as drawn.

Experiments:
Assay type in all cases: functional
Trichophyton rubrum = assay: Antifungal activity against Trichophyton rubrum after 7 days by microbroth dilution method; settings: 168 h
How it was run: (§1)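 Clinical isolates supplied by a hospital were tested by NCCLS broth microdilution. Compounds were dissolved in DMSO, serially diluted in growth medium, inoculated and incubated at 35 C. Growth was read at 7 days for filamentous fungi. MIC80 was taken as the first well with about 80% less growth than the drug-free well.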

Candida tropicalis = assay: Antifungal activity against Candida tropicalis after 7 days by micro-broth dilution method; settings: 168 h
How it was run: (§2)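 Micro-broth dilution followed NCCLS methods, using an ATCC standard quality-control strain for C. parapsilosis and a clinical isolate for C. tropicalis. Compounds were dissolved in DMSO, serially diluted in growth medium and incubated at 35 C. MIC80 was the first well with about 80% growth reduction compared with the drug-free well.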

Candida parapsilosis = assay: Antifungal activity against Candida parapsilosis ATCC 0306392 after 7 days by micro-broth dilution method; settings: Lodderomyces parapsilosis, ATCC 0306392, 168 h; how it was run: as §2
Cryptococcus neoformans = assay: Antifungal activity against Cryptococcus neoformans ATCC BLS108 after 72 hrs by micro-broth dilution method
How it was run: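 This ATCC standard quality-control strain was tested in every assay by NCCLS microdilution. Test agents were dissolved in DMSO and serially diluted in growth medium. Cultures were incubated at 35 C and read at 72 h. MIC80 was the first well with approximately 80% reduced growth relative to the drug-free well.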

Candida albicans = assay: Antifungal activity against Candida albicans ATCC Y0109 after 24 hrs by micro-broth dilution method
How it was run: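 An ATCC standard quality-control strain was included in each run of an NCCLS micro-broth dilution assay. Compounds were dissolved in DMSO, serially diluted in growth medium and incubated at 35 C. Reading was at 24 h, and MIC80 was the first well showing roughly 80% growth reduction versus the drug-free control.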

Microsporum = assay: Antifungal activity against Microsporum gypseum after 7 days by micro-broth dilution method; settings: 168 h; how it was run: as §1
Fonsecaea compacta = assay: Antifungal activity against Fonsecaea compacta after 7 days by micro-broth dilution method; settings: 168 h; how it was run: as §1
Aspergillus fumigatus = assay: Antifungal activity against Aspergillus fumigatus after 7 days by micro-broth dilution method; settings: 168 h; how it was run: as §1

| SMILES | MIC80 (Trichophyton rubrum) [µg/mL] | MIC80 (Candida tropicalis) [µg/mL] | MIC80 (Candida parapsilosis) [µg/mL] | MIC80 (Cryptococcus neoformans) [µg/mL] | MIC80 (Candida albicans) [µg/mL] | MIC80 (Microsporum) [µg/mL] | MIC80 (Fonsecaea compacta) [µg/mL] | MIC80 (Aspergillus fumigatus) [µg/mL] |
| --- | --- | --- | --- | --- | --- | --- | --- | --- |
| C[C@@H]1[C@H](O)[C@@H](C)/C=C/C=C/C=C/C=C/C=C/C=C/C=C/[C@H](O[C@@H]2O[C@H](C)[C@@H](O)[C@H](N)[C@@H]2O)C[C@@H]2O[C@](O)(C[C@@H](O)C[C@@H](O)[C@H](O)CC[C@@H](O)C[C@@H](O)CC(=O)O[C@H]1C)C[C@H](O)[C@H]2C(=O)O [AMPHOTERICIN B] | 1 (≈ 1.08 µM) | 0.0625 (≈ 0.0676 µM) | 0.0152 (≈ 0.0164 µM) | 1 (≈ 1.08 µM) | 1 (≈ 1.08 µM) | 0.0039 (≈ 0.00422 µM) | 16 (≈ 17.3 µM) | 4 (≈ 4.33 µM) |
| O=C(Nc1ccc(N2CCN(CC(O)(Cn3cncn3)c3ccc(F)cc3F)CC2)c(F)c1)c1ccc(Cl)cc1Cl (stereo not given) | 0.0625 (≈ 0.103 µM) | 0.0625 (≈ 0.103 µM) | 0.0152 (≈ 0.0251 µM) | 0.0625 (≈ 0.103 µM) | 0.25 (≈ 0.413 µM) | 0.0039 (≈ 0.00644 µM) | 0.25 (≈ 0.413 µM) | 0.25 (≈ 0.413 µM) |
| CC(C)c1ccc(C(=O)Nc2ccc(N3CCN(CC(O)(Cn4cncn4)c4ccc(F)cc4F)CC3)c(F)c2)cc1 (stereo not given) | 0.25 (≈ 0.432 µM) | 0.25 (≈ 0.432 µM) | 0.25 (≈ 0.432 µM) | 0.0625 (≈ 0.108 µM) | 1 (≈ 1.73 µM) | 0.25 (≈ 0.432 µM) | 0.25 (≈ 0.432 µM) | 4 (≈ 6.91 µM) |
| Cc1ccc(C(=O)Nc2ccc(N3CCN(CC(O)(Cn4cncn4)c4ccc(F)cc4F)CC3)c(F)c2)cc1C (stereo not given) | 0.0625 (≈ 0.111 µM) | 0.0625 (≈ 0.111 µM) | 0.0152 (≈ 0.0269 µM) | 0.25 (≈ 0.443 µM) | 0.25 (≈ 0.443 µM) | 0.0152 (≈ 0.0269 µM) | 0.25 (≈ 0.443 µM) | 1 (≈ 1.77 µM) |
| O=C(Nc1ccc(N2CCN(CC(O)(Cn3cncn3)c3ccc(F)cc3F)CC2)c(F)c1)c1ccc(Cl)cc1 (stereo not given) | 0.0625 (≈ 0.109 µM) | 0.0152 (≈ 0.0266 µM) | 0.0152 (≈ 0.0266 µM) | 0.25 (≈ 0.438 µM) | 0.0625 (≈ 0.109 µM) | 0.25 (≈ 0.438 µM) | 0.0625 (≈ 0.109 µM) | 0.25 (≈ 0.438 µM) |
| O=C(Nc1ccc(N2CCN(CC(O)(Cn3cncn3)c3ccc(F)cc3F)CC2)c(F)c1)c1ccc([N+](=O)[O-])cc1 (stereo not given) | 0.25 (≈ 0.43 µM) | 4 (≈ 6.88 µM) | 1 (≈ 1.72 µM) | 0.25 (≈ 0.43 µM) | 0.25 (≈ 0.43 µM) | 0.0625 (≈ 0.107 µM) | 0.0625 (≈ 0.107 µM) | 4 (≈ 6.88 µM) |
| O=C(Nc1ccc(N2CCN(CC(O)(Cn3cncn3)c3ccc(F)cc3F)CC2)c(F)c1)c1ccc(OC(F)(F)F)cc1 (stereo not given) | 0.0625 (≈ 0.101 µM) | 0.0625 (≈ 0.101 µM) | 0.0625 (≈ 0.101 µM) | 0.25 (≈ 0.403 µM) | 0.0152 (≈ 0.0245 µM) | 0.0625 (≈ 0.101 µM) | 0.0625 (≈ 0.101 µM) | 1 (≈ 1.61 µM) |
| O=C(Nc1ccc(N2CCN(CC(O)(Cn3cncn3)c3ccc(F)cc3F)CC2)c(F)c1)c1cccc(Br)c1 (stereo not given) | 0.0625 (≈ 0.102 µM) | 0.0625 (≈ 0.102 µM) | 0.0625 (≈ 0.102 µM) | 0.25 (≈ 0.406 µM) | 0.0625 (≈ 0.102 µM) | 0.25 (≈ 0.406 µM) | 0.25 (≈ 0.406 µM) | 4 (≈ 6.5 µM) |
| Cc1ccc(C(=O)Nc2ccc(N3CCN(CC(O)(Cn4cncn4)c4ccc(F)cc4F)CC3)c(F)c2)cc1 (stereo not given) | 0.0625 (≈ 0.114 µM) | 0.0152 (≈ 0.0276 µM) | 0.0152 (≈ 0.0276 µM) | 0.0625 (≈ 0.114 µM) | 0.0625 (≈ 0.114 µM) | 1 (≈ 1.82 µM) | 0.0625 (≈ 0.114 µM) | 1 (≈ 1.82 µM) |
| O=C(Nc1ccc(N2CCN(CC(O)(Cn3cncn3)c3ccc(F)cc3F)CC2)c(F)c1)c1ccccc1Br (stereo not given) | 0.0039 (≈ 0.00634 µM) | 0.0152 (≈ 0.0247 µM) | 0.0152 (≈ 0.0247 µM) | 0.0625 (≈ 0.102 µM) | 0.0625 (≈ 0.102 µM) | 0.0625 (≈ 0.102 µM) | 0.25 (≈ 0.406 µM) | 1 (≈ 1.62 µM) |
| Cc1ccccc1C(=O)Nc1ccc(N2CCN(CC(O)(Cn3cncn3)c3ccc(F)cc3F)CC2)c(F)c1 (stereo not given) | 0.0625 (≈ 0.114 µM) | 0.0152 (≈ 0.0276 µM) | 0.0152 (≈ 0.0276 µM) | 0.0625 (≈ 0.114 µM) | 0.0625 (≈ 0.114 µM) | 0.0152 (≈ 0.0276 µM) | 0.25 (≈ 0.454 µM) | 1 (≈ 1.82 µM) |
| CCCc1ccc(C(=O)Nc2ccc(N3CCN(CC(O)(Cn4cncn4)c4ccc(F)cc4F)CC3)c(F)c2)cc1 (stereo not given) | 0.25 (≈ 0.432 µM) | 1 (≈ 1.73 µM) | 0.0625 (≈ 0.108 µM) | 1 (≈ 1.73 µM) | 1 (≈ 1.73 µM) | 0.25 (≈ 0.432 µM) | 0.25 (≈ 0.432 µM) | 4 (≈ 6.91 µM) |
| CC(C)(C)c1ccc(C(=O)Nc2ccc(N3CCN(CC(O)(Cn4cncn4)c4ccc(F)cc4F)CC3)c(F)c2)cc1 (stereo not given) | 4 (≈ 6.75 µM) | 0.25 (≈ 0.422 µM) | 0.0625 (≈ 0.105 µM) | 0.25 (≈ 0.422 µM) | 1 (≈ 1.69 µM) | 0.25 (≈ 0.422 µM) | 0.25 (≈ 0.422 µM) | 4 (≈ 6.75 µM) |
| CCc1ccc(C(=O)Nc2ccc(N3CCN(CC(O)(Cn4cncn4)c4ccc(F)cc4F)CC3)c(F)c2)cc1 (stereo not given) | 0.0625 (≈ 0.111 µM) | 0.0625 (≈ 0.111 µM) | 4 (≈ 7.08 µM) | 0.0625 (≈ 0.111 µM) | 0.25 (≈ 0.443 µM) | 0.25 (≈ 0.443 µM) | 0.0625 (≈ 0.111 µM) | 1 (≈ 1.77 µM) |
| Cc1cccc(C(=O)Nc2ccc(N3CCN(CC(O)(Cn4cncn4)c4ccc(F)cc4F)CC3)c(F)c2)c1 (stereo not given) | 0.0625 (≈ 0.114 µM) | 0.0152 (≈ 0.0276 µM) | 0.0152 (≈ 0.0276 µM) | 0.0625 (≈ 0.114 µM) | 0.0625 (≈ 0.114 µM) | 0.0152 (≈ 0.0276 µM) | 0.25 (≈ 0.454 µM) | 1 (≈ 1.82 µM) |
